Measurements: ChEMBL document CHEMBL2331495, “Novel pyrazole derivatives as neutral CB₁ antagonists with significant activity towards food intake” (Eur J Med Chem, 2013)
The source made the active and inactive calls. No cut-off for these calls is given here.

Legend:
[1] = molecular target: Cannabinoid receptor 1 (Mus musculus) (UniProt P47746); experiment: Agonist activity at CB1 receptor in mouse N1E-115 cells assessed as increase in ERK1/2 phosphorylation after 10 mins by Western blot analysis; assay type: cell-based
Summary of the method: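 N1E-115 cells were grown in high-glucose DMEM with 10% FBS at 37 °C, 5% CO2. They were exposed for 10 min to compounds in D-PBS with 1% DMSO, then lysed at 4 °C. P-ERK 1/2 was measured by western blot at 40 µg total protein and expressed as percentage of vehicle. Five independent experiments; one-way ANOVA.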

[2] = molecular target: Cannabinoid receptor 1 (Mus musculus) (UniProt P47746); experiment: Neutral antagonist activity at CB1 receptor in mouse N1E-115 cells assessed as inhibition of WIN 55,212-2-induced ERK1/2 phosphorylation at 125 to 500 nM treated 5 mins prior to WIN 55,212-2 challenge by Western blot analysis; assay type: cell-based
Summary of the method: (§1)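 N1E-115 cells were pretreated for 5 min with compound (0.1-1.0 μM; dissolved in D-PBS with 1% DMSO), then exposed for 10 min to WIN55,212-2 (25 nM). Lysates (40 µg total protein) were western blotted for P-ERK 1/2 and expressed as percentage of vehicle. Five independent experiments; one-way ANOVA.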

[3] = molecular target: Cannabinoid receptor 1 (Mus musculus) (UniProt P47746); experiment: Neutral antagonist activity at CB1 receptor in albino CD1 mouse vas deferens assessed as rightward shift in WIN 55,212-2 concentration response curve for electrically evoked contractions at 0.1 to 10 uM treated 20 mins before first addition of WIN 55,212-2
Summary of the method: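 Vas deferens from male albino CD1 mice, electrically stimulated as for twitch studies, in Krebs-Henseleit at 37 °C. Compound at a fixed concentration (0.1, 1 or 10 μM; DMSO ≤0.1%) was added 20 min before cumulative WIN 55,212-2. Inhibition of twitches was expressed as percentage of the pre-WIN amplitude; mean ± SEM.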

Mus musculus [4] = species on record: Mus musculus; experiment: Selectivity ratio of Ki for CB1 receptor in CD1 mouse brain membrane without cerebellum to Ki for CB2 receptor in CD1 mouse spleen membrane; assay type: cell membranes
Cannabinoid receptor 2 = Cannabinoid receptor 2 (Mus musculus, UniProt P47936); experiment: Displacement of [3H]CP55940 from CB2 receptor in CD1 mouse spleen membrane by liquid scintillation counting analysis; assay type: cell membranes
Mus musculus [5] = experiment: Reduction of food intake in fasted C57Bl6/J mouse at 10 to 20 mg/kg, ip administered 15 mins prior to food presentation measured for 2 hrs; assay type: functional, organism-based
Summary of the method: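 C57Bl6/J mice (20-25 g), housed singly on a reverse light-dark cycle and fasted 18 h. Dosed ip at 10 and 20 mg/kg in saline with Tween 80 and ethanol (each 2.5 wt%). Weighed food presented 15 min later; intake followed over 3 h. Mean ± SEM; two-way ANOVA with Bonferroni post hoc versus vehicle.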

Cannabinoid receptor 1 = Cannabinoid receptor 1 (Mus musculus, UniProt P47746); experiment: Displacement of [3H]CP55940 from CB1 receptor in CD1 mouse brain membrane without cerebellum by liquid scintillation counting analysis; assay type: cell membranes
[6] = molecular target: Cannabinoid receptor 1 (Mus musculus) (UniProt P47746); experiment: Intrinsic activity at CB1 receptor in albino CD1 mouse vas deferens assessed as increase in amplitude of electrically evoked contractions at 0.1 to 100 uM
Summary of the method: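 Vas deferens from male albino CD1 mice (30-40 g) was held at 0.5 g tension in Krebs-Henseleit at 37 °C, gassed with 95% O2/5% CO2. Twitches were evoked by 0.5-s trains of three 0.5-ms pulses at 110% maximal voltage, 0.1 Hz. Compounds (DMSO ≤0.1%) were added once responses were reproducible. Contraction amplitude was compared with control; mean ± SEM, n=5; ANOVA with Bonferroni test.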

[7] = molecular target: Cannabinoid receptor 1 (Homo sapiens) (UniProt P21554); experiment: Intrinsic activity at human recombinant CB1 receptor transfected in CHO cells assessed as effect on [35S]GTPgammaS binding up to 0.1 uM after 1 hr by liquid scintillation spectrometry; assay type: functional, cell-based
Summary of the method: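 […] used CHO cells expressing human recombinant CB1, incubated with [³⁵S]GTPγS and a range of compound concentrations alone for 1 h at 37 °C. The reaction was stopped with ice-cold Tris/BSA, filtered on glass-fibre filters and read by liquid scintillation spectrometry. Data are percentage stimulation over basal, mean ± SEM of five experiments.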

Mus musculus [8] = experiment: Reduction of food intake in fasted C57Bl6/J mouse at 10 to 20 mg/kg, ip administered 15 mins prior to food presentation measured after 1 to 3 hrs; assay type: functional, organism-based
Summary of the method: (§2)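 Male-unspecified C57Bl6/J mice (20-25 g) were housed singly on a reverse light-dark cycle and fasted 18 h. Compounds in saline with 2.5% Tween 80 and 2.5% ethanol, or vehicle, were given ip; food was presented 15 min later. Intake was recorded over 3 h. Mean ± SEM; two-way ANOVA with Bonferroni test.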

[9] = molecular target: Cannabinoid receptor 1 (Mus musculus) (UniProt P47746); experiment: Neutral antagonist activity at CB1 receptor in mouse N1E-115 cells assessed as inhibition of WIN 55,212-2-induced ERK1/2 phosphorylation at 1 uM treated 5 mins prior to WIN 55,212-2 challenge by Western blot analysis; assay type: cell-based; summary of the method: as §1
Mus musculus [10] = experiment: Increase in food intake in fasted C57Bl6/J mouse at 3 to 10 mg/kg, ip administered 15 mins prior to food presentation measured after 3 hrs; assay type: functional, organism-based
[11] = molecular target: Cannabinoid receptor 1 (Mus musculus) (UniProt P47746); conditions: N1E-115, 1 uM
Mus musculus [12] = experiment: Reduction of food intake in fasted C57Bl6/J mouse at 3 to 10 mg/kg, ip administered 15 mins prior to food presentation measured after 1 hr; assay type: functional, organism-based; summary of the method: as §2
Mus musculus [13] = experiment: Toxicity in C57Bl6/J mouse assessed as mortality at 20 mg/kg, ip; assay type: organism-based; design: dose 20 mg/kg, route intraperitoneal; conditions: in vivo
Summary of the method: (§3)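 Fasted C57Bl6/J mice from the food-intake test were given 20 mg/kg ip in saline with Tween 80 and ethanol (each 2.5 wt%).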

Mus musculus [14] = experiment: Toxicity in C57Bl6/J mouse assessed as locomotion blockage at 20 mg/kg, ip; assay type: organism-based; design: dose 20 mg/kg, route intraperitoneal; conditions: in vivo; summary of the method: as §3
Mus musculus [15] = experiment: Toxicity in C57Bl6/J mouse assessed as observable adverse events at 20 mg/kg, ip; assay type: organism-based; design: dose 20 mg/kg, route intraperitoneal; conditions: in vivo
Mus musculus [16] = experiment: Reduction of food intake in fasted C57Bl6/J mouse at 10 to 20 mg/kg, ip administered 15 mins prior to food presentation measured after 2 to 3 hrs; assay type: functional, organism-based; summary of the method: as §2

Cannabinoid receptor 2, sequence (P47936 whole entry): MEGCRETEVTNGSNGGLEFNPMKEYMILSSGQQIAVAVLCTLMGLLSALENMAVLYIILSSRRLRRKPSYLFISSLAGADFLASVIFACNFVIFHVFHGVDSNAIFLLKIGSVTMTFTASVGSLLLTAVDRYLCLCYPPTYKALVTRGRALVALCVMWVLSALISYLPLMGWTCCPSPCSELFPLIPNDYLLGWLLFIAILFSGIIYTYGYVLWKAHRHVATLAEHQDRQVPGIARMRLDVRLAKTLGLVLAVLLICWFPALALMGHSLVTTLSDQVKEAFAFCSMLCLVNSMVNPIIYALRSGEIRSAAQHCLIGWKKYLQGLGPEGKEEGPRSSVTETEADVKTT
Cannabinoid receptor 1 (Homo sapiens), sequence (P21554 whole entry): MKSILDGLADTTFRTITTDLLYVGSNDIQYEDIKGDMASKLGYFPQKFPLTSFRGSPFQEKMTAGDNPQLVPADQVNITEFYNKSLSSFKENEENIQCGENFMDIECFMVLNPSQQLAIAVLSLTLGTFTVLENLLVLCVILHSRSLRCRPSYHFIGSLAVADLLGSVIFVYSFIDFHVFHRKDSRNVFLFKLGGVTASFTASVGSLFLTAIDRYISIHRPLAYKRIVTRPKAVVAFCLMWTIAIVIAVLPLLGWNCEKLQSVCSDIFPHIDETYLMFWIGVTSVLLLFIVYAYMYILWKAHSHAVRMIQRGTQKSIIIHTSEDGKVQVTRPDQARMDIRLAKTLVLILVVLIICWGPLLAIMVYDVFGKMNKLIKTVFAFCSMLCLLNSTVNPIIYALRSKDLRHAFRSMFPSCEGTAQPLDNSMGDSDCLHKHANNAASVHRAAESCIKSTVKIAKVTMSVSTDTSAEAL
Cannabinoid receptor 1, sequence (P47746 whole entry): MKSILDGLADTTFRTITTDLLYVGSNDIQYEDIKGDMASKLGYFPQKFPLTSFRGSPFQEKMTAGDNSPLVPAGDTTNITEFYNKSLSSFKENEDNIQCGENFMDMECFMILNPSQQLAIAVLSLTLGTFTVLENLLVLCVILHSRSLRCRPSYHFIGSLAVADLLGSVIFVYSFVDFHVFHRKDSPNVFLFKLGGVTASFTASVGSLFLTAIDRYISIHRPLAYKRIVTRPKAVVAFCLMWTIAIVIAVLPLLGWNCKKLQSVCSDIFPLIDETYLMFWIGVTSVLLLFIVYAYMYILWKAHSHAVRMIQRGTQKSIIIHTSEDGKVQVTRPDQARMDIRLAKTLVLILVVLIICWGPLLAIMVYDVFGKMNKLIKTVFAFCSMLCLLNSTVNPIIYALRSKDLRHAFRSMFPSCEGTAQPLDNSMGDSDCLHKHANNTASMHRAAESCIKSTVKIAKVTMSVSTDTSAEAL
Cannabinoid receptor 1 (Mus musculus), sequence (P47746 whole entry): as above

| SMILES | Activity [1] | inhibition [2] | Activity [3] | Ratio Ki (Mus musculus [4]) | Ki (Cannabinoid receptor 2) | Ki (Cannabinoid receptor 1) | Intrinsic activity [6] | Intrinsic activity [7] | inhibition [9] | Activity (Mus musculus [5]) | Activity (Mus musculus [8]) | Activity (Mus musculus [10]) | inhibition [11] | Activity (Mus musculus [12]) | Activity (Mus musculus [13]) | Activity (Mus musculus [14]) | Activity (Mus musculus [15]) | Activity (Mus musculus [16]) |
| --- | --- | --- | --- | --- | --- | --- | --- | --- | --- | --- | --- | --- | --- | --- | --- | --- | --- | --- |
| Cc1c(/C=C/C2CCCCC2)nn(-c2ccc(Cl)cc2Cl)c1-c1ccc(Cl)cc1 | inactive | Active | Active | 0.003 | 3800 nM | 11.2 nM | inactive | – | – | Active | – | – | – | – | – | – | – | – |
| Cc1c(C(O)CC2CCCCC2)nn(-c2ccc(Cl)cc2Cl)c1-c1ccc(Cl)cc1 (racemic) | inactive | – | Active | – | 4200 nM | – | inactive | inactive | Active | – | Active | – | – | – | – | – | – | – |
| Cc1c(C(NN2CCCCC2)C(F)(F)F)nn(-c2ccc(Cl)cc2Cl)c1-c1ccc(Cl)cc1 (racemic) | inactive | – | Active | < 0.057 | > 5000 nM | 287 nM | inactive | – | Active | – | – | – | – | – | – | – | – | – |
| Cc1c(C(=O)NN2CCCCC2)nn(-c2ccc(Cl)cc2Cl)c1-c1ccc(Cl)cc1 [RIMONABANT] | inactive | – | – | – | – | – | – | – | – | – | – | Active | Active | Active | Toxic | Toxic | – | – |

Second part, led by results:

| Activity [1] | inhibition [2] | Activity [3] | Ratio Ki (Mus musculus [4]) | Ki (Cannabinoid receptor 2) | Ki (Cannabinoid receptor 1) | Intrinsic activity [6] | Intrinsic activity [7] | inhibition [9] | SMILES | Activity (Mus musculus [5]) | Activity (Mus musculus [8]) | Activity (Mus musculus [10]) | inhibition [11] | Activity (Mus musculus [12]) | Activity (Mus musculus [13]) | Activity (Mus musculus [14]) | Activity (Mus musculus [15]) | Activity (Mus musculus [16]) |
| --- | --- | --- | --- | --- | --- | --- | --- | --- | --- | --- | --- | --- | --- | --- | --- | --- | --- | --- |
| inactive | Active | Active | 0.021 | 2230 nM | 46.1 nM | – | inactive | – | Cc1c(C(=O)CC2CCCCC2)nn(-c2ccc(Cl)cc2Cl)c1-c1ccc(Cl)cc1 | – | Active | – | – | – | – | – | – | – |
| – | – | Active | 0.103 | 4000 nM | 412 nM | inactive | – | – | Cc1c(/C(F)=C\C2CCCCC2)nn(-c2ccc(Cl)cc2Cl)c1-c1ccc(Cl)cc1 | – | – | – | – | – | – | – | – | – |
| inactive | Active | Active | 0.013 | 1950 nM | 25.8 nM | inactive | inactive | – | Cc1c(/C(F)=C/C2CCCCC2)nn(-c2ccc(Cl)cc2Cl)c1-c1ccc(Cl)cc1 | – | – | – | – | – | – | – | Non-toxic | Active |
